CaV13 FRET inh = Primary screen for inhibitors of IQ motif and Ca2+-dependent inactivation inhibitor domain binding in CACNA1D, Förster resonance energy transfer in living cells, …. HEK cells, CFP/YFP FRET ICDI-IQ, plate reader, 10 min; percent FRET-ratio fall versus neutral wells. actives 0.098% (n = 340,000). inhibition, % at 12.3 µM. AID 743397;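 active means mean replicate inhibition of at least 30% and at least 1% of replicates passing that level; inconclusive means only one of the two criteria is met; inactive means neither criterion is met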;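 further: 0% = median of the neutral control wells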
FN deposit inh = fibronectin deposition inhibition; AH1F fibroblasts, Alexa488-fibronectin deposition fluorescence, overnight; inhibition, % at 12.6 µM; actives 0.086% (n = 350,000);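 active means mean inhibition across replicates of 30% or more, regardless of how many single replicates reach that level; inconclusive means mean under 30% yet at least half of replicates reach 30%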;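 further: positive control wells lacked labelled fibronectin entirely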
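Material: AH1F fibroblast monolayer depositing Alexa488-labelled fibronectin into matrix / Amount: 10000 AH1F cells per well / Signal: fluorescence 485/525 nm / Medium: DMEM, 2% serum / Compound: single dose, pinned / Incubation: 1 h cell adhesion before compound, then overnight fibronectin incubation / Reagent: Alexa488-FN, 24 nM final / Read-out: inhibition of fibronectin deposition signal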
RAD54 branch = RAD54 (human) branch migration inhibition; AID 602329; inhibition, % at 10.4 µM; Q92698; actives 0.14% (n = 360,000); RAD54 Holliday junction branch migration, FAM/BHQ fluorescence;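 active means mean normalized replicate activity at least 40 and at least half of replicates scoring 40 or more; inconclusive means only one of the two criteria met; inactive means mean below 40 and under half of replicates reaching 40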;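 further: 0% = median of neutral control wells and 100% = median of positive control wells; inhibitors cause a drop in the FAM fluorescence signal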
RAD52 inh = blocks human RAD52 DNA annealing. recombinant RAD52 DNA annealing, FRET fluorescence. actives 0.46% (n = 360,000). inhibition, % at 18.7 µM. P43351;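 active means every replicate showing at least 50% inhibition; inconclusive means mean inhibition at least 50% but not in every replicate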
Target sequence (P43351 whole entry, looked up): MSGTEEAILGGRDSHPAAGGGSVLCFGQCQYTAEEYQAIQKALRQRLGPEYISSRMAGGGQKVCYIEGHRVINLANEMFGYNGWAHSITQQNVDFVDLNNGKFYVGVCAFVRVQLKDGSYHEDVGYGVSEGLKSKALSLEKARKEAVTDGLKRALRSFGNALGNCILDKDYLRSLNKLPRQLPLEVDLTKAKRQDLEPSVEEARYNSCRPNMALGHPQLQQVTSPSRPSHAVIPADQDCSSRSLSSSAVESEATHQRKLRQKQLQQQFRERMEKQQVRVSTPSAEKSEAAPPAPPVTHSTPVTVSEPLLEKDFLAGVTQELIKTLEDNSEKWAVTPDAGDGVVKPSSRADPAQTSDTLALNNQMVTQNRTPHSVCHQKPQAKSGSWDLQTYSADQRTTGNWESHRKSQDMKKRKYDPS
Glyco luc inh = N-linked glycosylation inhibition; D54 ERlucT glycosylation luciferase reporter, 24 h; percent of 100 nM tunicamycin response; reporter increase, % at 12.5 µM; actives 0.23% (n = 360,000); AID 588692;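 active means mean luciferase reporter signal, scaled so untreated is 0 and the glycosylation-blocking control 100, at or above a set limit in every replicate; inconclusive means mean reaches the limit but not every replicate does; inactive means mean below the limit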;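 further: luciferase carries N-glycosylation sites so blocking glycosylation raises the light; 0% = median of neutral control wells and 100% = median of 100 nM tunicamycin wells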
The depositor's hits bear a star; ? = inconclusive; nt = no result shown; + = active, no number. Compounds with a hit are over-represented: about 0.7% of the library has one in this group of screens.

SMILES	CaV13 FRET inh	FN deposit inh	RAD54 branch	RAD52 inh	Glyco luc inh
COc1ccc2nc(C)cc(N/N=C/c3ccc(F)cc3)c2c1	-7	2	8	6	-23
O=C(/C=C/Sc1ccc(C(F)(F)F)cn1)c1ccccc1	-5	5	2	-20	37*
O=C(/C=C/c1ccco1)Nc1nnc(-c2ccco2)s1	-4	3	nt	-24	35*
COc1ccc(CN2[C@@H](CC(C)=O)c3ccc(/C=C/C(C)=O)cc3S2(=O)=O)cc1	-9	4	7	-273	10
Cc1ccc(NC(=O)c2ccc(Cl)cc2[N+](=O)[O-])nc1	-3	13	nt	-1	31*
O=C(Nc1cccc(-n2cnnn2)c1)c1cc(Cl)ccc1Cl	-4	5	-2	-17	34*
C[C@H](CO)N1C[C@H](C)[C@H](CN(C)Cc2ccc(-c3ccccc3)cc2)Oc2ccc(NC(=O)CCCN(C)C)cc2C1=O	nt	53*	23	22	nt
CCCOc1ccc(NC(=O)c2c(-c3ccccc3)noc2C)cc1	36*	-13	2	-13	0
Cn1c(=O)[nH]c(=O)c2c1nc(N1CCN(Cc3ccccc3)CC1)n2CCCc1ccccc1	nt	nt	-6	-7	37*
NC(=O)CC(NC(=O)Cc1ccc(Br)cc1)c1ccc(NCC2CC2)c([N+](=O)[O-])c1 (stereo not drawn)	-5	-11	-4	-29	45*
Cc1noc(C)c1S(=O)(=O)Nc1ccc2c(c1)C(=O)N([C@@H](C)CO)C[C@@H](C)[C@@H](CN(C)S(C)(=O)=O)O2	nt	nt	-8	-7	nt
Cc1cccc(/C=N/Nc2cc(N3CCOCC3)nc(N3CCOCC3)n2)c1	16	36*	nt	-12	-7
CC(=O)Nc1cc(-c2cccc(C(=O)NCCN(C)C)c2)cn2c(-c3ccc(F)c(Cl)c3)cnc12	-5	4	17	41	-4
COCc1cn([C@@H]2C[C@@H]3O[C@@H](CO)CC[C@@H]3O[C@@H]2CCc2ccc(-c3ccc(OC)cc3)cc2)nn1	nt	nt	nt	-2	nt
NC1=C(Cl)C(=O)c2ccc(S(N)(=O)=O)cc2C1=O	-6	31*	2	25	-20
O=C(Nc1ccc(-c2ccco2)cc1)C1CCCN(Cc2ccco2)C1 (stereo not drawn)	37*	4	-4	-405	1
C[C@H]1CCCCO[C@H](CN(C)S(C)(=O)=O)[C@@H](C)CN([C@@H](C)CO)C(=O)c2cc(NC(=O)c3ccccc3)ccc2O1	nt	nt	6	-5	nt
O=C(Nc1ccc2c(c1)[C@@H]1C[C@@H](CC(=O)N3CCOCC3)O[C@H](CO)[C@@H]1O2)C1CCOCC1	nt	11	3	1	nt
O=C(/C=C/c1ccc(Br)cc1)c1ccc(NC2=NCCCS2)cc1	-21	5	nt	51*	15
CCCC#Cc1ccc2c(c1)O[C@H](CN(C)Cc1ccncc1)[C@H](C)CN([C@H](C)CO)S2(=O)=O	nt	nt	3	-14	nt
CC=Cc1ccc2n(c1=O)C[C@H]1[C@H](CO)[C@@H](C(=O)NCCC)[C@@H]2N1C(=O)C1CCCC1 (mixture of isomers)	nt	nt	-5	5	nt
CCOC(=O)[C@H]1[C@H]2COc3ccc(Br)cc3[C@@H]2N2C(=O)c3cc(OC)c(OC)cc3NC(=O)[C@@]12C	-5	8	3	-12	31*
O=C(NC1CCCC1)N1CC(=O)N2[C@H](C1)[C@H](c1ccc(-c3cccc(F)c3)cc1)[C@@H]2CO	nt	0	nt	-3	nt
CC(=O)N=c1c(C#N)cc2c(=O)n3ccccc3nc2n1CCCOC(C)C	+	9	1	-21	1
COc1cccc2c(=O)c3c(cnn3C)n(C)c12	35*	nt	29	nt	6
SMILES	CaV13 FRET inh	FN deposit inh	RAD54 branch	RAD52 inh	Glyco luc inh
CO[C@@H]1CN(C)C(=O)c2ccc(NC(=O)C3CCC3)cc2OC[C@@H](C)N(Cc2ccccn2)C[C@H]1C	nt	-2	nt	-1	nt
C[C@@H]1CN([C@@H](C)CO)S(=O)(=O)c2ccc(C#CC3CC3)cc2O[C@H]1CN(C)Cc1cccc(F)c1	nt	-6	-7	8	nt
C[C@@H]1CN([C@H](C)CO)C(=O)c2cc(N(C)C)ccc2O[C@H]1CN(C)C(=O)Nc1ccc(C(F)(F)F)cc1	nt	-6	-2	3	nt
Cc1noc(C)c1NC(=O)N(C)C[C@H]1OCCCC[C@H](C)Oc2ccc(NC(=O)CCC(F)(F)F)cc2C(=O)N([C@H](C)CO)C[C@@H]1C	nt	nt	-3	5	nt
C#CCOCCOCCOCCNc1nc(N2CCN(C(=O)[C@H](CCCCN)n3cc([C@@H](N)C(C)CC)nn3)CC2)nc(N2CCN(C(=O)[C@H](Cc3cc4ccccc4[nH]3)n3cc([C@@H](N)CC(C)C)nn3)CC2)n1 (stereo partly drawn)	nt	nt	60*	nt	3
N#Cc1nccnc1S(=O)(=O)c1cccs1	-3	40*	nt	-24	nt
CC(=O)N1[C@@H]2Cn3c(ccc(-c4ccccc4)c3=O)[C@H]1[C@@H](C(=O)NCCCN1CCOCC1)[C@@H]2CO	nt	nt	nt	3	nt
Nc1cc2c(cc1Br)-c1c(C(=O)O)cccc1C2O (stereo not drawn)	-13	0	nt	-4	35*
COc1ccc(-c2ccc(C3[C@@H]4CN(S(=O)(=O)c5ccccc5C)C[C@H]3N4)cc2)cc1 (stereo partly drawn)	nt	-11	nt	nt	nt
COc1ccc2c3c([nH]c2c1)[C@H](CO)N(C(=O)Nc1ccc(F)cc1)CC31CCN(S(=O)(=O)c2cn(C)cn2)CC1	nt	-1	nt	11	nt
O=C(NCc1cccnc1)/C(=C\c1ccc(-c2ccc(Cl)c(Cl)c2)o1)S(=O)(=O)c1ccccc1	-1	31*	-1	-39	-22
O=C(C[C@H]1C=C[C@@H](NC(=O)CC2CC2)[C@H](CO)O1)NCC(F)(F)F	nt	-7	3	-3	nt
CCN1CCN(C(c2ccccc2)c2nnnn2Cc2ccccc2)CC1 (stereo not drawn)	-5	33*	-7	nt	-4
C[C@H]1CN([C@@H](C)CO)C(=O)Cc2cc(NC(=O)CCC(F)(F)F)ccc2O[C@H]1CN(C)S(=O)(=O)c1ccc(F)cc1	-4	4	-1	-1	40*
CCOC(=O)[C@H]1[C@H]2COc3ccc(Br)cc3[C@@H]2N2C(=O)c3cc(Br)ccc3NC(=O)[C@@]12C	-10	6	0	-15	2
Cc1nc(CCNC(=O)Cc2ccc(Cl)cc2)cs1	39*	6	-2	-3	0
Nc1c(N(CCC2=CCCCC2)C(=O)COc2ccc(F)cc2Cl)c(=O)[nH]c(=O)n1Cc1ccccc1	-7	-10	-8	-15	56*
COc1ccc(COc2ccc3c(C)cc(=O)oc3c2)cc1	10	6	11	-6	-3
COc1cc(/C=C2\SC(=S)N(CCC(=O)N3CCCCC3)C2=O)cc(OC)c1OC	-6	10	-9	-18	70*
NC(=O)CC(NC(=O)Cc1ccc(Cl)cc1)c1ccc(NCC2CC2)c([N+](=O)[O-])c1 (stereo not drawn)	-10	13	-10	-96	43*
